According to ChEMBL document CHEMBL1759959, “Synthesis and antitumor activity of 10-arylcamptothecin derivatives” (Bioorg Med Chem Lett, 2011):
The source made the active and inactive calls. The rule behind the calls is not given here.

Tests used:
Bel-7402 = assay: Cytotoxicity against human Bel7402 cells after 3 days; format: functional, cell-based
In short: (§1)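 HL60 (leukaemia), A549 (lung) and BEL-7402 (liver) human tumour cells exposed to compounds for 3 days; viability read by MTT assay and SRB assay; IC50 (half-maximal inhibitory concentration) reported.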

HL-60 = assay: Cytotoxicity against human HL60 cells after 3 days; format: functional, cell-based; in short: as §1
A549 [1] = assay: Cytotoxicity against human A549 cells after 3 days; format: functional, cell-based; in short: as §1
[2] = biological target: T1, DNA topoisomerase 1 (Homo sapiens) (UniProt P11387); assay: Inhibition of topoisomerase 1-mediated relaxation of supercoiled pBR322 DNA at 6.25 to 100 uM after 30 mins by […]
T1 sequence (whole entry): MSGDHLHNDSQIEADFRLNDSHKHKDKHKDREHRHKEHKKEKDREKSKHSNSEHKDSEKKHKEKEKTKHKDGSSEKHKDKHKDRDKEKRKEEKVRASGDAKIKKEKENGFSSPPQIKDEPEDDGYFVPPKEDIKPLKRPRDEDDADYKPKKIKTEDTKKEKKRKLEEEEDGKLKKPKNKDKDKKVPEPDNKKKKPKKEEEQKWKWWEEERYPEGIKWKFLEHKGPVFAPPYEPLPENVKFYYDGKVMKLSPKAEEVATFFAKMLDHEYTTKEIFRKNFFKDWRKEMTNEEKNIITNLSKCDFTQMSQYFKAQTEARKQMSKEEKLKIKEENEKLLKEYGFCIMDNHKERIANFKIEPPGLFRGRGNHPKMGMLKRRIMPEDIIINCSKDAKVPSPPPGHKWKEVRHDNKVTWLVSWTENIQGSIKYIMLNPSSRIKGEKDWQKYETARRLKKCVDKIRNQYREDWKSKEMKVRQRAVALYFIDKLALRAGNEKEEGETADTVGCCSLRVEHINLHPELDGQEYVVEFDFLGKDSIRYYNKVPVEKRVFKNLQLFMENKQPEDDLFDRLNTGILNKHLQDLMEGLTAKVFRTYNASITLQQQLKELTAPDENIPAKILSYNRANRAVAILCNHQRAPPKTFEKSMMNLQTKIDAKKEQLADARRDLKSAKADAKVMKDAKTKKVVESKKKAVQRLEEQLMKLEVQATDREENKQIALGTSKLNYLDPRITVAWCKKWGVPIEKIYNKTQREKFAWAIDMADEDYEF
In short: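 Supercoiled pBR322 DNA incubated with topoisomerase I (1 unit) with or without drug, 37 °C, 30 min; stopped with 10% SDS; products resolved on 1% agarose gel, supercoiled versus relaxed bands scored; camptothecin as reference.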

A549 [3] = assay: Cell cycle arrest in human A549 cells assessed as accumulation at S phase at 25 nM after 24 hrs by flow cytometry (reference value: 27.52%)
[4] = Chemical stability of the compound in phosphate saline buffer at pH 7.4 at 50 umol/L by HPLC analysis in presence of human blood; format: physicochemical; conditions: pH 7.4, 50 µM
In short: (§2)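 Lactone stability followed by HPLC with fluorescence detection; drug at 50 μmol/L incubated at pH 7.4, 37 °C in PBS, PBS with human serum albumin, or human blood; each point mean of three determinations, uncertainty 10% or less.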

A549 [5] = assay: Cell cycle arrest in human A549 cells assessed as accumulation at G0/G1 phase at 50 uM after 24 hrs by flow cytometry (reference value: 62.14%); format: functional
A549 [6] = assay: Cell cycle arrest in human A549 cells assessed as accumulation at S phase at 12.5 uM after 24 hrs by flow cytometry (reference value: 27.52%); format: functional
[7] = Chemical stability of the compound in phosphate saline buffer at pH 7.4 at 50 umol/L by HPLC analysis in presence of HAS; format: physicochemical; conditions: pH 7.4, 50 µM; in short: as §2
A549 [8] = assay: Cell cycle arrest in human A549 cells assessed as accumulation at G0/G1 phase at 25 nM after 24 hrs by flow cytometry (reference value: 62.14%)
A549 [9] = assay: Cell cycle arrest in human A549 cells assessed as accumulation at G2/M phase at 12.5 uM after 24 hrs by flow cytometry (reference value: 10.34%); format: functional
A549 [10] = assay: Cell cycle arrest in human A549 cells assessed as accumulation at G2/M phase at 50 uM after 24 hrs by flow cytometry (reference value: 10.34%); format: functional
A549 [11] = assay: Cell cycle arrest in human A549 cells assessed as accumulation at S phase at 50 uM after 24 hrs by flow cytometry (reference value: 27.52%); format: functional
A549 [12] = assay: Cell cycle arrest in human A549 cells assessed as accumulation at G2/M phase at 25 nM after 24 hrs by flow cytometry (reference value: 10.34%)
A549 [13] = assay: Cell cycle arrest in human A549 cells assessed as accumulation at G0/G1 phase at 12.5 uM after 24 hrs by flow cytometry (reference value: 62.14%); format: functional
[14] = Chemical stability of the compound in phosphate saline buffer at pH 7.4 at 50 umol/L by HPLC analysis; format: physicochemical; conditions: pH 7.4, 50 µM; in short: as §2

Compound `CC[C@@]1(O)C(=O)OCc2c1cc1n(c2=O)Cc2cc3cc(-c4ccc(OC)cc4)ccc3nc2-1` has an IC50 (Bel-7402; Homo sapiens, Bel-7402, 72 h) of 5890 nM, an IC50 (HL-60; Homo sapiens, HL-60, 72 h) of 780 nM and an IC50 (A549 [1]; Homo sapiens, A549, 72 h) of 500 nM.

For `CC[C@@]1(O)C(=O)OCc2c1cc1n(c2=O)Cc2cc3cc(-c4cccnc4)ccc3nc2-1`, the IC50 (Bel-7402; Homo sapiens, Bel-7402, 72 h) was 380 nM, the IC50 (HL-60; Homo sapiens, HL-60, 72 h) was 32 nM and the IC50 (A549 [1]; Homo sapiens, A549, 72 h) was 68 nM.

With `CC[C@@]1(O)C(=O)OCc2c1cc1n(c2=O)Cc2cc3cc(-c4ccncc4)ccc3nc2-1` [listing 1 of 2 here] the inhibition [2] was “Active”.

Compound `CC[C@@]1(O)C(=O)OCc2c1cc1n(c2=O)Cc2cc3cc(-c4ccc(C(=O)OC)cc4)ccc3nc2-1` has an IC50 (Bel-7402; Homo sapiens, Bel-7402, 72 h) of 650 nM, an IC50 (HL-60; Homo sapiens, HL-60, 72 h) of 280 nM and an IC50 (A549 [1]; Homo sapiens, A549, 72 h) of 510 nM.

Compound `CC[C@@]1(O)C(=O)OCc2c1cc1n(c2=O)Cc2cc3cc(-c4cnc5ccccc5c4)ccc3nc2-1` has an IC50 (Bel-7402; Homo sapiens, Bel-7402, 72 h) of 6590 nM, an IC50 (HL-60; Homo sapiens, HL-60, 72 h) of 1440 nM and an IC50 (A549 [1]; Homo sapiens, A549, 72 h) of 5950 nM.

`CC[C@@]1(O)C(=O)OCc2c1cc1n(c2=O)Cc2cc3cc(-c4ccsc4)ccc3nc2-1` gave an IC50 (Bel-7402; Homo sapiens, Bel-7402, 72 h) of 230 nM, an IC50 (HL-60; Homo sapiens, HL-60, 72 h) of 37 nM and an IC50 (A549 [1]; Homo sapiens, A549, 72 h) of 12 nM.

Compound `CC[C@@]1(O)C(=O)OCc2c1cc1n(c2=O)Cc2cc3cc(-c4cccc(C(=O)OC)c4)ccc3nc2-1` has an IC50 (Bel-7402; Homo sapiens, Bel-7402, 72 h) of 5120 nM, an IC50 (HL-60; Homo sapiens, HL-60, 72 h) of 49 nM and an IC50 (A549 [1]; Homo sapiens, A549, 72 h) of 23 nM.

In the case of `CC[C@@]1(O)C(=O)OCc2c1cc1n(c2=O)Cc2cc3cc(-c4ccncc4)ccc3nc2-1` [listing 2 of 2 here], the Activity (A549 [3]) is reported as 16.74%, the Stability [4] is reported as “Stable” and the Activity (A549 [5]) is reported as 22.33%. The Activity (A549 [6]) was 18.18%, the Stability [7] was “Stable” and the IC50 (Bel-7402; Homo sapiens, Bel-7402, 72 h) was 420 nM. For the same compound, the Activity (A549 [8]) was 44.85%, the Activity (A549 [9]) was 22.22% and the Activity (A549 [10]) was 63.43%. The IC50 (HL-60; hl-60) was 9 nM, the Activity (A549 [11]) was 14.24% and the Activity (A549 [12]) was 38.41%. For the same compound, the Activity (A549 [13]) was 59.61%, the Stability [14] was “Stable” and the IC50 (A549 [1]; Homo sapiens, A549, 72 h) was 67 nM.

For `CC[C@@]1(O)C(=O)OCc2c1cc1n(c2=O)Cc2cc3cc(-c4cccc(N(C)C)c4)ccc3nc2-1`, the IC50 (Bel-7402; Homo sapiens, Bel-7402, 72 h) was 180 nM, the IC50 (HL-60; Homo sapiens, HL-60, 72 h) was 13 nM and the IC50 (A549 [1]; Homo sapiens, A549, 72 h) was 40 nM.

With `CC[C@@]1(O)C(=O)OCc2c1cc1n(c2=O)Cc2cc3cc(-c4ccc(N(C)C)cc4)ccc3nc2-1` the IC50 (Bel-7402; Homo sapiens, Bel-7402, 72 h) was 36500 nM, the IC50 (HL-60; Homo sapiens, HL-60, 72 h) was 2880 nM and the IC50 (A549 [1]; Homo sapiens, A549, 72 h) was 2680 nM.

For `CC[C@@]1(O)C(=O)OCc2c1cc1n(c2=O)Cc2cc3cc(-c4ccc(C(=O)O)cc4)ccc3nc2-1`, the IC50 (Bel-7402; Homo sapiens, Bel-7402, 72 h) was 13800 nM, the IC50 (HL-60; Homo sapiens, HL-60, 72 h) was 1450 nM and the IC50 (A549 [1]; Homo sapiens, A549, 72 h) was 11600 nM.

Work on `CC[C@@]1(O)C(=O)OCc2c1cc1n(c2=O)Cc2cc3cc(-c4ccccc4N(C)C)ccc3nc2-1` yielded an IC50 (Bel-7402; Homo sapiens, Bel-7402, 72 h) of 1530 nM, an IC50 (HL-60; Homo sapiens, HL-60, 72 h) of 160 nM and an IC50 (A549 [1]; Homo sapiens, A549, 72 h) of 230 nM.

With `CC[C@@]1(O)C(=O)OCc2c1cc1n(c2=O)Cc2cc3cc(-c4cccs4)ccc3nc2-1` the IC50 (Bel-7402; Homo sapiens, Bel-7402, 72 h) was 80 nM, the IC50 (HL-60; Homo sapiens, HL-60, 72 h) was 48 nM and the IC50 (A549 [1]; Homo sapiens, A549, 72 h) was 10 nM.

Compound `CC[C@@]1(O)C(=O)OCc2c1cc1n(c2=O)Cc2cc3cc(-c4ccc(O)cc4)ccc3nc2-1` has an IC50 (Bel-7402; Homo sapiens, Bel-7402, 72 h) of 1050 nM, an IC50 (HL-60; Homo sapiens, HL-60, 72 h) of 20 nM and an IC50 (A549 [1]; Homo sapiens, A549, 72 h) of 140 nM.

`CC[C@@]1(O)C(=O)OCc2c1cc1n(c2=O)Cc2cc3cc(-c4ccccc4Cl)ccc3nc2-1` showed an IC50 (Bel-7402; Homo sapiens, Bel-7402, 72 h) of 2460 nM, an IC50 (HL-60; Homo sapiens, HL-60, 72 h) of 590 nM and an IC50 (A549 [1]; Homo sapiens, A549, 72 h) of 1120 nM.

For `CC[C@@]1(O)C(=O)OCc2c1cc1n(c2=O)Cc2cc3cc(-c4ccc(Cl)cc4)ccc3nc2-1`, the IC50 (Bel-7402; Homo sapiens, Bel-7402, 72 h) was 3120 nM, the IC50 (HL-60; Homo sapiens, HL-60, 72 h) was 300 nM and the IC50 (A549 [1]; Homo sapiens, A549, 72 h) was 320 nM.

Work on `CC[C@@]1(O)C(=O)OCc2c1cc1n(c2=O)Cc2cc3c(CN(C)C)c(O)ccc3nc2-1` [TOPOTECAN] yielded an Activity (A549 [3]) of 24.95%, an IC50 (Bel-7402; Homo sapiens, Bel-7402, 72 h) of 470 nM and an Activity (A549 [8]) of 40.04%. The IC50 (HL-60; Homo sapiens, HL-60, 72 h) was 52 nM, the Activity (A549 [12]) was 35.02% and the IC50 (A549 [1]; Homo sapiens, A549, 72 h) was 71 nM.

`CC[C@@]1(O)C(=O)OCc2c1cc1n(c2=O)Cc2cc3cc(-c4cccc(Cl)c4)ccc3nc2-1` showed an IC50 (Bel-7402; Homo sapiens, Bel-7402, 72 h) of 930 nM, an IC50 (HL-60; Homo sapiens, HL-60, 72 h) of 100 nM and an IC50 (A549 [1]; Homo sapiens, A549, 72 h) of 67 nM.

`CC[C@@]1(O)C(=O)OCc2c1cc1n(c2=O)Cc2cc3cc(-c4ccncc4)ccc3nc2-1.Cl` gave an Activity (A549 [3]) of 22%, an Activity (A549 [5]) of 19.91% and an Activity (A549 [6]) of 15.74%. For the same compound, the IC50 (Bel-7402; bel-7402) was 460 nM, the Activity (A549 [8]) was 31.29% and the Activity (A549 [9]) was 28.07%. It also gave an Activity (A549 [10]) of 80.09%, an IC50 (HL-60; hl-60) of 21 nM and an Activity (A549 [11]) of 0%. It also gave an Activity (A549 [12]) of 46.71%, an Activity (A549 [13]) of 56.19% and an IC50 (A549 [1]; a549) of 62 nM.
